rCAG RNA binder: molecules binding r(CAG) RNA repeats | r(CAG) RNA repeat, TO-PRO-1 dye displacement fluorescence | inhibition, % at 3 µM | 370,000 tested, 1.3% active;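 active = inhibition above the plate cutoff, the mean of all test compounds on that plate plus 3 SD, cut at about 35% in these data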;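 note: higher means more dye released from RNA so lower well fluorescence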
PG9 binder: PG9 antibody binding by small molecule; TR-FRET gp120-PG9 antibody binding; inhibition, % at 6.7 µM; 360,000 tested, 0.43% active; AID 624416; in the data active = inhibition above about 8.5%
NR2E3 ag-1: agonists of human nuclear receptor NR2E3; GST-NR2E3/biotin-RetCOR TR-FRET, 1536-well; inhibition of corepressor binding, % at 4.78 µM; 320,000 tested, 0.12% active; Q9Y5X4;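 active = percent inhibition above the cutoff of mean plus 3 SD of all tested compounds, set per screening campaign, cut at about 20% in these data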
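Format: 1536-well format; test system: GST-NR2E3 and biotin-RetCOR proteins; read-out basis: percent inhibition of TR-FRET ratio; timing: 5 h incubation at 4 °C; detection: time-resolved FRET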
Rev-erbA mod: modulates human Rev-erb alpha binding to DNA; Rev-erbα–FITC-DNA binding, fluorescence polarization, 90 min; activity, % at 10 µM; 370,000 tested, 0.79% active; AID 1259318;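 active = activity above about 14%, limit read from the data; passing the limit was not always enough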
Target sequence (P20393 whole entry, looked up): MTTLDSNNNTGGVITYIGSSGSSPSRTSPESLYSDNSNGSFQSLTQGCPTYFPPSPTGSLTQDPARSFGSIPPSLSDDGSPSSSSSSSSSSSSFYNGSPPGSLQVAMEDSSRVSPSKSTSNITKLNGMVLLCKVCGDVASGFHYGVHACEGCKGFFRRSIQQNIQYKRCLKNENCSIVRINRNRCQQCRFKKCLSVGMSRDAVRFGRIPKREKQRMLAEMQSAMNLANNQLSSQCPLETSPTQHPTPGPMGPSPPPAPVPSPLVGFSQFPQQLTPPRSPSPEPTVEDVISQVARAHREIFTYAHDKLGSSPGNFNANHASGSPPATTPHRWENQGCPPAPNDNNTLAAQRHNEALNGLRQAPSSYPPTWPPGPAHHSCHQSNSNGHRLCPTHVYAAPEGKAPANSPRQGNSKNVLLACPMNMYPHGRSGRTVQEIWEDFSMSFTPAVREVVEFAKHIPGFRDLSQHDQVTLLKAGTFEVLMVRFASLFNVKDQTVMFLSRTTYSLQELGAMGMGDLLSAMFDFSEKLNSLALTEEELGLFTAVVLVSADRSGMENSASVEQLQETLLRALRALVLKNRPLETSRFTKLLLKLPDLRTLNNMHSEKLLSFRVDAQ
NR2E3 ag-2: human photoreceptor-specific nuclear receptor agonism; 360,000 tested, 0.35% active; CHO-S Gal4-NCOR/VP16-NR2E3 two-hybrid, luciferase; inhibition of corepressor binding, % at 3.98 µM; Q9Y5X4;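 active = inhibition above the mean of all tested compounds plus 3 SD, cut at about 70% in these data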;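 note: higher means lower luciferase signal from less NR2E3 corepressor binding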
NR2E3 ag conf: confirmation of human NR2E3 agonists; shares compounds with NR2E3 ag-2; CHO-S mammalian two-hybrid NR2E3-NCOR, luciferase luminescence; inhibition, % at 3.98 µM; 2,300 tested, 51% active;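 active = average inhibition above a cutoff equal to the mean inhibition of all tested compounds plus one SD, cut at about 70% in these data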
GAL4-VP16 luc: reduces GAL4-VP16 reporter signal in NR2E3 counterscreen; shares compounds with NR2E3 ag-2; CHO-S GAL4-VP16 luciferase reporter, luminescence; inhibition, % at 3.98 µM; 2,300 tested, 29% active; AID 624379;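 active = mean inhibition above a cutoff equal to the average over all tested compounds plus one standard deviation, cut at about 70% in these data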;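 note: luciferase from a UAS reporter driven by GAL4-VP16 transactivation; higher means less reporter light so more repression of VP16 activity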
A number is an active result; - = inactive; . = not tested or not shown. Shown are actives, neighbours in structure and some others; about 2.6% of the full set was active somewhere.

SMILES | rCAG RNA binder | PG9 binder | NR2E3 ag-1 | Rev-erbA mod | NR2E3 ag-2 | NR2E3 ag conf | GAL4-VP16 luc
O=C(c1ccc2c(=O)n3c(nc2c1)CCC3)N1CCN(S(=O)(=O)c2cccc(F)c2)CC1 | - | - | - | - | - | . | .
CCOc1ccc(NS(=O)(=O)c2ccc(N)cc2)cc1 | - | - | - | - | - | . | .
CCn1cc(CN(C)S(=O)(=O)c2ccc3ccccc3c2)c(C)n1 | - | - | - | - | - | 88 | 71
Cc1cc(=O)oc2cc(OCC(=O)Nc3ccccc3C(=O)O)ccc12 | - | - | - | - | - | . | .
O=C(COC(=O)c1cccc(C(F)(F)F)c1)NC(=O)NC1CCCC1 | - | - | . | - | - | . | .
COc1ccc(/C=N/Nc2cc(C)nc(-n3nc(C)cc3C)n2)cc1 | - | - | - | - | 93.6 | - | -
Cc1cc(C)c(C(=O)Nc2ccc(S(=O)(=O)Nc3onc(C)c3C)cc2)c(C)c1 | - | - | - | - | - | . | .
COc1ccc(-c2[nH]c(-c3ccc(C)cc3)nc2SCC(=O)Nc2nccs2)cc1 | - | - | - | - | - | . | .
CCCCC(=O)Nc1nn(C)c2nc3c(C)cccc3cc12 | - | - | - | - | - | . | .
O=C(CNC(=O)c1ccccc1)NCCCSc1ccccc1 | - | - | . | - | - | . | .
COc1cnc(-c2ccccn2)nc1Sc1ccc(Cl)cc1 | - | - | - | - | - | - | -
CN(Cc1ccc(OC(F)F)cc1)C(=O)c1cccc(S(=O)(=O)N2CCN(c3ccccc3)CC2)c1 | - | - | . | - | 83.3 | 85.0 | -
COc1cccc2sc(N3CCN(C(=O)c4ccc([N+](=O)[O-])o4)CC3)nc12 | . | . | - | . | - | - | -
COC(=O)c1c(C)oc2ccc(N(C(=O)c3ccncc3)S(=O)(=O)c3ccc(C)cc3C)cc12 | - | - | - | - | 91 | 93 | -
Cc1ccc(NC(=S)N=Nc2c(O)[nH]c3ccccc23)cc1 | - | - | - | - | - | - | -
COc1ccc(/C=C2\SC(=S)N(CCCC(=O)Nc3cccc(C(=O)O)c3)C2=O)cc1OC | - | - | - | - | - | . | .
O=C(c1cccc(S(=O)(=O)N2CCN(c3ccc(F)cc3)CC2)c1)N1CCCC(C(F)(F)F)C1 (stereo not given) | - | - | - | - | 88.8 | 97.3 | 82.3
Cc1ccnc(NC(=S)N2CCN(c3cccc(C(F)(F)F)c3)CC2)c1 | - | - | - | - | 84.0 | 91.3 | -
O=C(Nc1cccc(F)c1)Nc1nnc([C@@H]2O[C@H](CO)[C@@H](O)[C@H]2O)s1 | - | - | . | - | - | . | .
CN1CCN(c2ccc(NC(=O)N3CCc4ccccc43)cc2)CC1 | - | - | - | - | - | - | -
O=C(Nc1ccc2c(c1)OCO2)C1CC(=O)N(c2cccc(Cl)c2)C1 (stereo not given) | - | - | - | - | - | . | .
CC1=CC(c2ccccc2)n2nc(NS(=O)(=O)c3ccc(C)cc3)nc2N1 (stereo not given) | - | - | - | - | - | . | .
CN(C)S(=O)(=O)c1ccc(NC(=O)N2CCN(c3cccc(C(F)(F)F)c3)CC2)cc1 | - | - | - | - | - | 80.0 | -
Cc1cc(C)c2nc(/N=C(\N)NC(=O)Nc3ccccc3)nc(C)c2c1 | - | - | - | - | - | . | .
OC(c1ccc(Cl)c(F)c1)c1ncc(-c2ccc(F)cc2)[nH]1 (stereo not given) | - | - | . | - | 79.6 | 78.5 | -
SMILES | rCAG RNA binder | PG9 binder | NR2E3 ag-1 | Rev-erbA mod | NR2E3 ag-2 | NR2E3 ag conf | GAL4-VP16 luc
COC(=O)c1cnn(-c2nc(OC)cc(OC)n2)c1C | - | - | - | - | - | . | .
Cc1ccc(-c2c(C#N)c(N)n3c(nc4ccccc43)c2C#N)cc1 | - | - | - | - | - | . | .
COc1ccc(S(=O)(=O)N2CCN(c3ccc(C)cc3C)CC2)cc1OC | - | - | - | - | - | 74.4 | -
CCOC(=O)c1[nH]c2ccc(OC)cc2c1NC(=S)N1CCN(c2ccccn2)CC1 | - | - | - | - | - | . | .
CCc1nc2ccccc2c(C(=O)OCC(=O)C(C)(C)C)c1C | - | - | - | - | - | . | .
CCN(c1ccccc1)S(=O)(=O)c1ccc(C(=O)NC2CCN(Cc3ccccc3)CC2)cc1 | . | . | . | . | - | 80 | -
COc1ccc(Cl)cc1Nc1cc(C)nc2ncnn12 | - | - | . | - | - | . | .
Cc1cc(C(=O)OCc2nnc(-c3ccccc3)o2)c(C)n1-c1ccccc1 | - | - | - | - | - | - | -
Cc1cccc(C)c1NC(=O)C1(C)CCC(=O)N1CCc1c[nH]c2ccccc12 (stereo not given) | - | - | . | - | - | . | .
C[C@H](O)[C@@H]1C(=O)N2CCc3c([nH]c4cccc(-c5ccccc5)c34)[C@@H]2C[C@@H]1N(C)CC1CCCCC1 | - | - | . | - | . | . | .
COC(=O)c1c(NC(C)=O)sc(C(=O)Nc2ccccc2)c1C | - | - | - | - | - | . | .
COc1ccc(-c2nnc(CSc3nc4ccccc4c(=O)n3C)o2)cc1OC | . | . | - | - | - | . | .
CC(C)c1ccc(/C=C(\c2nc3ccccc3[nH]2)S(=O)(=O)c2ccccc2)cc1 | - | - | - | - | 100 | 97 | -
Cc1cccc(C)c1NC(=O)CCCN1CC(C)OC(C)C1 (stereo not given) | - | - | - | - | - | . | .
O=C(NC1CCCC1)c1cc(COc2ccc3ncccc3c2)on1 | . | . | - | . | 95.3 | 94.6 | 84.5
COc1ccc(OC)c(NC(=O)CSc2nnnn2-c2ccc3c(c2)OCO3)c1 | - | - | - | - | 101 | 100 | -
COc1ccc(/C=C2\SC(=S)N(CCC(=O)Nc3cccc(O)c3)C2=O)cc1OC | - | - | - | - | - | . | .
CC(C)Cc1ccc(C(C)C(=O)Nc2cccnc2)cc1 (stereo not given) | - | - | - | - | - | 88.6 | 75.9
Cc1ccc(NS(=O)(=O)c2ccc(C3CCCCC3)cc2)cc1 | - | - | - | - | 77 | 94 | -
CNC(=O)c1ccsc1NC(=O)CS(=O)(=O)c1ccc(F)cc1 | - | - | . | - | - | . | .
COc1ccc(/C=C2/SC(=S)N(CCCC(=O)Nc3cccc(O)c3)C2=O)cc1 | - | - | - | - | - | - | -
COc1ccc(OC)c(C2C=C(C34CC5CC(CC(C5)C3)C4)NC(=S)N2)c1 (stereo not given) | - | - | - | - | - | - | -
CC(C)Cc1nc2sc3c(=O)[nH]cnc3c2c2c1CCCC2 | - | - | - | - | - | . | .
CCCCN(C)c1c(C)nc2ccc(C(=O)NCCOc3ccc(OC)cc3)cn12 | . | . | . | . | - | 94.2 | -
COc1ccc(S(=O)(=O)N2CCOC2CNC(=O)C(=O)NCc2ccc(F)cc2)cc1OC (stereo not given) | - | - | - | - | - | - | -
